pKi: −log10 of the molar value. The source made the active and inactive calls. The rule behind the calls is not given here.
Legend:
[1] = Displacement of [3H]-(+)-MK801 from NMDA receptor PCP binding site in pig cortex membrane after 90 mins by liquid scintillation counting; format: cell membranes, Sus scrofa
Summary of the method: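 Pig brain cortex membranes (about 100 µg protein) incubated with 2 nM [3H]-(+)-MK-801 and at least 6 test concentrations in 5 mM Tris–acetate, 1 mM EDTA, pH 7.5, 90 min at 25 °C. Filtered on PEI-soaked GF/C filters. Non-specific binding with 10 µM (+)-MK-801. IC50 by nonlinear regression, triplicates; Ki mean ± SEM of three experiments.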

[2] = target: Sigma non-opioid intracellular receptor 1 (Cavia porcellus, UniProt Q60492); assay: Displacement of [3H]-(+)-pentazocine from sigma 1 receptor PCP binding site in guinea pig brain by liquid scintillation counting
Sigma non-opioid intracellular receptor 1, sequence (Q60492 whole entry): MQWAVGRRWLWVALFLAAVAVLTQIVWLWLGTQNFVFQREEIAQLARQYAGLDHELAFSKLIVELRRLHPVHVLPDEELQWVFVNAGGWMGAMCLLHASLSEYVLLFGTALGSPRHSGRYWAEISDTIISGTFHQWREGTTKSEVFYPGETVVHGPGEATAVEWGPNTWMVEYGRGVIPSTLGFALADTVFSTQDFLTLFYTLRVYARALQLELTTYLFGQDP

[3] = Displacement of [3H]-ditolylguanidine from sigma 2 receptor PCP binding site in rat liver membrane; format: cell membranes
Summary of the method: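 Non-specific binding with 10 µM unlabelled ditolylguanidine. Triplicates; IC50 from at least 6 concentrations by nonlinear regression; Ki mean ± SEM of three experiments.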

Mus musculus [4] = assay: Analgesic activity against capsaicin-induced nocifensive behavior in mouse assessed as paw withdrawal latency to von Frey filament-induced pain at 1 mg/kg administered 30 mins before and measured 15 mins after capsaicin challenge; format: functional
Summary of the method: (§1)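 Capsaicin injected into mid-plantar surface of right hind paw of mice; test ligand given 30 min before capsaicin. Mechanical withdrawal latency to a 1 g von Frey filament read 15 min after capsaicin; effect expressed as % analgesia.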

Mus musculus [5] = assay: Analgesic activity against capsaicin-induced nocifensive behavior in mouse assessed as paw withdrawal latency to von Frey filament-induced pain at 32 mg/kg administered 30 mins before and measured 15 mins after capsaicin challenge; format: functional, organism-based; design: dose 32 mg/kg; summary of the method: as §1
Mus musculus [6] = assay: Analgesic activity against capsaicin-induced nocifensive behavior in mouse assessed as paw withdrawal latency to von Frey filament-induced pain at 0.25 mg/kg administered 30 mins before and measured 15 mins after capsaicin challenge; format: functional; summary of the method: as §1
[7] = Selectivity ratio of Ki for rat sigma 2 receptor to Ki for guinea pig sigma 1 receptor
Mus musculus [8] = assay: Analgesic activity against capsaicin-induced nocifensive behavior in mouse assessed as paw withdrawal latency to von Frey filament-induced pain at 0.5 mg/kg administered 30 mins before and measured 15 mins after capsaicin challenge; format: functional; summary of the method: as §1
Mus musculus [9] = assay: Analgesic activity against capsaicin-induced nocifensive behavior in mouse assessed as paw withdrawal latency to von Frey filament-induced pain at 0.125 mg/kg administered 30 mins before and measured 15 mins after capsaicin challenge; format: functional; summary of the method: as §1
[10] = Displacement of [3H]-(+)-MK801 from NMDA receptor PCP binding site
Summary of the method: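 Pig brain cortex membranes (about 100 µg protein) incubated with test compound (at least 6 concentrations), 2 nM [3H]-(+)-MK-801 in 5 mM Tris–acetate, 1 mM EDTA, pH 7.5, 90 min at 25 °C. Filtered through polyethylenimine-soaked GF/C filters, counted by scintillation. Nonspecific binding with 10 µM (+)-MK-801. IC50 from nonlinear regression, converted to Ki. Triplicates, three independent experiments.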

Row | Structure (SMILES) | pKi [1] | pKi [2] | pKi [3] | also measured
1 | NCC[C@@H]1CCOC(c2ccccc2)(c2ccccc2)O1 | 5.63 | < 5.00 | < 5.00 | 
2 | CNCC[C@@H]1CCOC(c2ccccc2)(c2ccccc2)O1 | 5.16 | < 5.00 | < 5.00 | 
3 | CN(C)CC[C@@H]1CCOC(c2ccccc2)(c2ccccc2)O1 | < 5.00 | 6.18 | < 5.00 | 
4 | c1ccc(CNCC[C@@H]2CCOC(c3ccccc3)(c3ccccc3)O2)cc1 | < 5.00 | 6.49 | 5.56 | 
5 | NCC[C@@H]1CCOC2(O1)C1CC3CC(C1)CC2C3 (some centres undefined) | < 5.00 | 5.90 | < 5.00 | 
6 | NCCC[C@@H]1CCOC(c2ccccc2)(c2ccccc2)O1 | < 5.00 | 6.76 | < 5.00 | 
7 | NCC[C@H]1COC(c2ccccc2)(c2ccccc2)O1 | 5.49 |  |  | 
8 | CC[C@]1(c2ccccc2)OC[C@H](CCN)O1 | 7.16 |  |  | 
9 | NC[C@@H]1CCOC(c2ccccc2)(c2ccccc2)O1 | 6.14 |  |  | 
10 | CC[C@]1(c2ccccc2)OCC[C@@H](CN)O1 | 6.59 |  |  | 
11 | NCC[C@@H]1CCO[C@H](c2ccccc2)O1 (racemic) | < 5.00 | 6.78 | < 5.00 | 
12 | CNCC[C@@H]1CCO[C@H](c2ccccc2)O1 (racemic) | < 5.00 | 6.35 | < 5.00 | 
13 | CN(C)CC[C@@H]1CCO[C@H](c2ccccc2)O1 (racemic) | < 5.00 | 5.78 | 5.74 | 
14 | c1ccc(CNCC[C@@H]2CCO[C@H](c3ccccc3)O2)cc1 (racemic) | < 5.00 | 7.72 | 7.04 | Activity (Mus musculus [4]): 100%; Activity (Mus musculus [5]): Active; Activity (Mus musculus [6]): 70%; Ratio Ki [7]: 5; Activity (Mus musculus [8]): 100%; Activity (Mus musculus [9]): 10%
15 | CC[C@@]1(c2ccccc2)OCC[C@@H](CCN)O1 (relative stereo) | 7.62 | 6.02 | < 5.00 | 
16 | CC[C@@]1(c2ccccc2)OCC[C@@H](CCNC)O1 (relative stereo) | 6.81 | 6.07 | < 5.00 | 
17 | CC[C@@]1(c2ccccc2)OCC[C@@H](CCN(C)C)O1 (relative stereo) | 6.15 | 6.29 | < 5.00 | 
18 | CC[C@@]1(c2ccccc2)OCC[C@@H](CCNCc2ccccc2)O1 (relative stereo) | < 5.00 | 7.57 | 6.04 | Activity (Mus musculus [5]): inactive; Ratio Ki [7]: 33
19 | NCCC[C@@H]1CCO[C@H](c2ccccc2)O1 (relative stereo) | < 5.00 | 6.78 | 6.24 | 
20 | CNCCC[C@@H]1CCO[C@H](c2ccccc2)O1 (relative stereo) | < 5.00 | 6.49 | 5.20 | 
21 | CN(C)CCC[C@@H]1CCO[C@H](c2ccccc2)O1 (relative stereo) | < 5.00 | 5.91 | < 5.00 | 
22 | c1ccc(CNCCC[C@@H]2CCO[C@H](c3ccccc3)O2)cc1 (relative stereo) | < 5.00 | 6.79 | 5.41 | 
23 | CC[C@@]1(c2ccccc2)OCC[C@@H](CCCN)O1 (relative stereo) | 5.12 | 5.19 | 6.27 | 
24 | c1ccc(C2(c3ccccc3)OC[C@H]([C@@H]3CCCCN3)O2)cc1 [DEXOXADROL] |  |  |  | pKi [10]: 7.64
25 | Cc1ccccc1NC(=N)Nc1ccccc1C [DITOLYLGUANIDINE] |  |  | 7.19 | 
26 | CC[C@]1(c2ccccc2)OC[C@H]([C@@H]2CCCCN2)O1 [ETOXADROL] | 7.66 |  |  | pKi [10]: 7.70
27 | c1ccc(C2(N3CCCCC3)CCCCC2)cc1 [PHENCYCLIDINE] | 7.55 |  |  | 

From ChEMBL document CHEMBL1781950, “Synthesis of 4-(aminoalkyl) substituted 1,3-dioxanes as potent NMDA and σ receptor antagonists” (Eur J Med Chem, 2011)
